Laboratory results published in PMC6368469 (Journal of clinical pharmacology, 2018).
Where “and” joins values, the source holds several entries; their conditions need not be identical. Equal values may be shown once. Where a name gives a salt, the structure may show the parent alone. Read-outs that look alike come from different tables or passages of the source. Values belong to the compound of their own block, whether it stands above or below them.

Key:
[1] = type: in vivo, human; conditions: for Cmax / Cmin / AUC(0-t): plasma; for Cl/F: dose/AUC0–12
[2] = Umbilical cord blood and maternal plasma concentrations at delivery; type: in vivo, human; conditions: 15 patients, detection limit 0.039 μg/mL; for Detected in maternal plasma samples: number of samples at delivery; for Detected in cord plasma samples: number of samples
[3] = Clinical and laboratory safety monitoring of mothers and infants; type: in vivo, human
[4] = cited from earlier work
HIV = conditions: cited from earlier work
[5] = Stability in stored plasma; type: in vitro ADME; conditions: plasma stored at −20°C
Outline: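 Human plasma from study participants, stored at −20°C. Test compound and its metabolite were quantified together by reversed-phase HPLC-UV after acetonitrile protein precipitation. Supernatant was injected onto a C-18 column and eluted isocratically with 10mM potassium phosphate pH 4.2:ACN (62:38 v/v) at 1.2 mL/min. Detection was at 206 nm, with a detection limit of 0.039 μg/mL. Validation QC samples spanned multiple concentrations.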

[6] = cited from earlier work; remark: listed apart in the source
[7] = 1875mg BID 3rd trimester vs 1250mg BID postpartum, (90% CI)
[8] = 3rd trimester, nelfinavir 1875mg BID, median (IQR), n = 18
[9] = postpartum, nelfinavir 1250mg BID, median (IQR), n=16
[10] = 1875mg BID 3rd trimester vs 1250mg BID postpartum, (90% CI), listed as Nelfinavir

Cmin geometric mean ratio 3rd trimester/postpartum [1, 7]: 0.78 (0.40–1.26) | M8/NFV AUC ratio [1, 8]: 0.11 (0.08–0.22) | Cmax [1, 8]: 0.66 (0.48–1.12) μg/mL | Cmin [1, 8]: 0.11 (0.05–0.15) μg/mL | Cmax [1, 9]: 1.20 (1.07–1.71) μg/mL | Cmin [1, 9]: 0.14 (0.04–0.21) μg/mL | M8/NFV AUC ratio [1, 9]: 0.30 (0.17–0.35) | Detected in maternal plasma samples [2]: 10 | Detected in cord plasma samples [2]: 3
SMILES: Cc1c(O)cccc1C(=O)N[C@@H](CSc1ccccc1)[C@H](O)CN1C[C@H]2CCCC[C@H]2C[C@H]1C(=O)NC(C)(C)CO [M8, hydroxyl-tert-butylamide]

AUC0–12 geometric mean ratio 3rd trimester/postpartum [1, 7]: 0.98 (0.71–1.35) | Cl/F geometric mean ratio 3rd trimester/postpartum [1, 7]: 1.54 (1.12–2.11) | Cmax geometric mean ratio 3rd trimester/postpartum [1, 7]: 1.06 (0.85–1.34) | Cmin geometric mean ratio 3rd trimester/postpartum [1, 7]: 0.90 (0.71–1.16) | AUC0–12 geometric mean ratio 3rd trimester/postpartum [1, 10]: 0.98 | Cl/F geometric mean ratio 3rd trimester/postpartum [1, 10]: 1.54 | Participants with AUC0–12 above target (18.5 μg h/mL) ([1]; 3rd trimester, 1875 mg twice daily, 15 of 18): 83% | Cl/F [1, 8]: 54.9 (40.4–68.9) L/h | AUC(0-t) ([1]; female, human, 1250 mg): 33500 ng·h/mL and 58.9 µM·h | Cmax ([1]; female, human, 1250 mg): 5000 ng/mL | AUC(0-t) ([1]; female, human, 1875 mg): 34200 ng·h/mL and 60.2 µM·h | Patients with increased Cl/F during 3rd trimester compared to the postpartum period ([1]; number of pregnant patients): 11 out of 18 | Cmin [1, 8]: 0.47 (0.35–1.33) μg/mL | Cmin [1, 9]: 0.52 (0.22–0.80) μg/mL | Participants with AUC0–12 above target (18.5 μg h/mL) ([1]; postpartum, 1250mg twice daily, 14 of 16): 88% | Cl/F [1, 9]: 37.4 (28.7–43.7) L/h | Detected in maternal plasma samples [2]: 13 out of 15 | Detected in cord plasma samples [2]: 10 out of 15 | Stability in plasma [5]: stable
SMILES: Cc1c(O)cccc1C(=O)N[C@@H](CSc1ccccc1)[C@H](O)CN1C[C@H]2CCCC[C@H]2C[C@H]1C(=O)NC(C)(C)C [NFV, Nelfinavir mesylate]
Grade 3–4 adverse events treatment-related ([3]; 18 patients): none were determined to be treatment-related | Safety concerns ([3]; increased dose 1875 mg twice daily in third trimester): No major safety concerns were noted | Subjects meeting the AUC target during the 3rd trimester ([4]; in vivo, 1250 mg): 56% | Placental crossing ([4]; in vivo): crossed the placenta poorly | 10th percentile AUC0–12 (target AUC) ([4]; non-pregnant historical controls): 18500 ng·h/mL | Activity against HIV (HIV): moderately potent activity

SMILES: CC(C)CN(C[C@@H](O)[C@H](Cc1ccccc1)NC(=O)O[C@H]1CO[C@H]2OCC[C@H]21)S(=O)(=O)c1ccc(N)cc1 [darunavir]
AUC and Cmax in pregnancy ([6]; standard dosing): substantially decreased

SMILES: Cc1cc(C#N)cc(C)c1Oc1nc(Nc2ccc(C#N)cc2)nc(N)c1Br [etravirine]
Exposure during pregnancy [6]: increased
